Measurements published in ChEMBL document CHEMBL1121490, “10-Piperazinyl-4H-theino[3,2-b][1,5]- and -[3,4-b][1,5]benzodiazepines as potential neuroleptics” (J Med Chem, 1980).

What was measured:
Mus musculus [1] = assay: Hypothermia in mice after perorla administration; type: functional
How it was run: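 Groups of three CFW mice were dosed orally. Rectal temperature was taken 15 min, 2.5 h and 5 h after dosing. Mean changes from each group's mean initial temperature were summed as a "temperature index". ED_min is the minimum dose (mg/kg) giving an index at least 5 lower than the control group.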

Rattus norvegicus [2] = assay: Compound was evaluated for its ability to block conditioned avoidance response (CAR) in rats; Dose administered perorally is 40 mg/kg; no significant block 0-25%; type: functional; conditions: route oral
Rattus norvegicus [3] = assay: compound was evaluated for its ability to produce catalepsy activity in rats; Dose administered perorally is 50 mg/kg; type: functional; conditions: route oral
How it was run: (§1)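 Groups of eight Lilly Wistar rats (180–190 g) were dosed orally and checked at 0.5, 1, 1.5, 2, 3, 4 and 5 h. Front paws were placed on a 1.5-cm rod 7 cm above the table, and posture was timed up to 20 min. Release within 10 s counted as noncataleptic. Each rat was scored 0–5 by hold time. Maximum scores per animal were summed, giving a group maximum of 40.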

[4] = (§2) Lethal dose in mice after perorla administration; type: toxicity, organism-based; conditions: mouse, in vivo, po
How it was run: (§3)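 CFW albino mice (19–21 g), groups of three, given oral doses up to 800 mg/kg as solution or suspension. Mortality and gross behavioural changes observed over 48 h; LD50 approximated from the outcome.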

Rattus norvegicus [5] = assay: Compound was evaluated for its ability to block conditioned avoidance response (CAR) in rats; Dose administered perorally is 50 mg/kg; 31-50% block; type: functional; conditions: route oral
Rattus norvegicus [6] = assay: compound was evaluated for its ability to produce catalepsy activity in rats; Dose administered perorally is 100 mg/kg; type: functional; conditions: route oral; how it was run: as §1
Rattus norvegicus [7] = assay: Compound was evaluated for its ability to block conditioned avoidance response (CAR) in rats; Dose administered perorally is 50 mg/kg; no significant block 0-25%; type: functional; conditions: route oral
Rattus norvegicus [8] = assay: Compound was evaluated for its ability to block conditioned avoidance response (CAR) in rats; Dose administered perorally is 25 mg/kg; 76-99% block; type: functional; conditions: route oral
Mus musculus [9] = assay: as §2; type: toxicity, organism-based; conditions: in vivo, po; how it was run: as §3
Rattus norvegicus [10] = assay: compound was evaluated for its ability to produce catalepsy activity in rats; Dose administered perorally is 25 mg/kg; type: functional; conditions: route oral; how it was run: as §1
Rattus norvegicus [11] = assay: Compound was evaluated for its ability to block conditioned avoidance response (CAR) in rats; Dose administered perorally is 5 mg/kg; no significant block 0-25%; type: functional; conditions: route oral
Rattus norvegicus [12] = assay: Compound was evaluated for its ability to block conditioned avoidance response (CAR) in rats; Dose administered perorally is 25 mg/kg; 31-50% block; type: functional; conditions: route oral
Rattus norvegicus [13] = assay: Compound was evaluated for its ability to produce catalepsy activity in rats; Dose administered perorally is 50 mg/kg; no significant effect (group score 0-3); type: functional; conditions: route oral; how it was run: as §1
Rattus norvegicus [14] = assay: Compound was evaluated for its ability to block conditioned avoidance response (CAR) in rats; Dose administered perorally is 50 mg/kg; 26-30% block; type: functional; conditions: route oral
Rattus norvegicus [15] = assay: Compound was evaluated for its ability to block conditioned avoidance response (CAR) in rats; Dose administered perorally is 25 mg/kg;n o significant block 0-25%; type: functional; conditions: route oral
Rattus norvegicus [16] = assay: compound was evaluated for its ability to produce catalepsy activity in rats; Dose administered perorally is 20 mg/kg; type: functional; conditions: route oral; how it was run: as §1
Rattus norvegicus [17] = assay: Compound was evaluated for its ability to block conditioned avoidance response (CAR) in rats; Dose administered perorally is 20 mg/kg; 51-75% block; type: functional; conditions: route oral
How it was run: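 Lilly Wistar rats (120–130 g) trained in a shuttle box to cross on a 5-s buzzer; failure to respond within 1 s of its end gave a mild shock. Only high responders used. Groups of five dosed orally 1 h 50 min before test; 10-min habituation, then 20-min session. Blockade = shocks received as % of stimuli presented.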

Rattus norvegicus [18] = assay: Compound was evaluated for its ability to block conditioned avoidance response (CAR) in rats; Dose administered perorally is 25 mg/kg; 51-75% block; type: functional; conditions: route oral
Rattus norvegicus [19] = assay: Compound was evaluated for its ability to block conditioned avoidance response (CAR) in rats; Dose administered perorally is 12.5 mg/kg; 51-75% block; type: functional; conditions: route oral
Rattus norvegicus [20] = species on record: Rattus norvegicus; assay: compound was evaluated for its ability to produce catalepsy activity in rats; type: functional; how it was run: as §1
Rattus norvegicus [21] = assay: Compound was evaluated for its ability to block conditioned avoidance response (CAR) in rats; Dose administered perorally is 40 mg/kg; 51-75% block; type: functional; conditions: route oral
Rattus norvegicus [22] = assay: Compound was evaluated for its ability to block conditioned avoidance response (CAR) in rats; Dose administered perorally is 10 mg/kg; no significant block 0-25%; type: functional; conditions: route oral
Rattus norvegicus [23] = assay: Compound was evaluated for its ability to block conditioned avoidance response (CAR) in rats; Dose administered perorally is 10; 51-75% block; type: functional
Rattus norvegicus [24] = assay: Compound was evaluated for its ability to block conditioned avoidance response (CAR) in rats; Dose administered perorally is 10 mg/kg; 51-75% block; type: functional; conditions: route oral
Rattus norvegicus [25] = species on record: Rattus norvegicus; assay: compound was evaluated for its ability to produce catalepsy activity in rats.; type: functional
How it was run: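 Groups of eight Lilly Wistar rats (180–190 g) dosed orally, front paws placed on 1.5-cm rod 7 cm above table at 0.5, 1, 1.5, 2, 3, 4, 5 h. Time held recorded up to 20 min, scored 0–5 (<10 s = 0 up to >20 min = 5). Maximum score per animal summed; group maximum 40.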

Rattus norvegicus [26] = assay: Compound was evaluated for its ability to block conditioned avoidance response (CAR) in rats; Dose administered perorally is 50 mg/kg; 51-75% block; type: functional; conditions: route oral
Rattus norvegicus [27] = assay: Compound was evaluated for its ability to block conditioned avoidance response (CAR) in rats; Dose administered perorally is 2.5 mg/kg; 31-50% block; type: functional; conditions: route oral
Rattus norvegicus [28] = assay: compound was evaluated for its ability to produce catalepsy activity in rats; Dose administered perorally is 2.5 mg/kg; type: functional; conditions: route oral; how it was run: as §1

Row | SMILES | EDmin (Mus musculus [1]) [mg/kg] | Activity (Rattus norvegicus [3]) | LD50 [4] [mg/kg] | further results
1 | OCCCN1CCN(C2=Nc3cc(F)ccc3Nc3ccsc32)CC1 | 200 | 0 | > 400 | Activity (Rattus norvegicus [2]): 0
2 | Fc1ccc2c(c1)N=C(N1CCNCC1)c1sccc1N2 | 50 | 1 | 400 | Activity (Rattus norvegicus [5]): 2
3 | Cc1scc2c1Nc1ccccc1N=C2N1CCN(C)CC1 | >100 |  | 200 | Activity (Rattus norvegicus [6]): 0; Activity (Rattus norvegicus [7]): 0
4 | c1ccc2c(c1)N=C(N1CCNCC1)c1cscc1N2 | 50 | 1 | > 400 | Activity (Rattus norvegicus [7]): 0
5 | CN1CCN(C2=Nc3ccccc3Nc3cscc32)CC1 | 25 |  | 150 | Activity (Rattus norvegicus [8]): 4; LD50 (Mus musculus [9]): 150 mg/kg; Activity (Rattus norvegicus [10]): 1
6 | CN1CCN(C2=NC3=CSCC3=Nc3ccccc32)CC1 | 50 |  | 50 | Activity (Rattus norvegicus [11]): 0
7 | CSc1ccc2c(c1)N=C(N1CCN(C)CC1)c1cscc1N2 | 25 |  | 400 | Activity (Rattus norvegicus [12]): 2
8 | c1ccc2c(c1)N=C(N1CCNCC1)c1sccc1N2 | 50 |  | 400 | Activity (Rattus norvegicus [13]): 0; Activity (Rattus norvegicus [14]): 1
9 | Cc1scc2c1C(N1CCN(C)CC1)=Nc1ccccc1N2 | 50 |  | > 400 | Activity (Rattus norvegicus [15]): 0
10 | Fc1ccc2c(c1)N=C(N1CCNCC1)c1cscc1N2 | 100 | 0 | 600 | Activity (Rattus norvegicus [7]): 0
11 | CN1CCN(C2=Nc3ccccc3N(C)c3cscc32)CC1 | 25 | 0 | 150 | Activity (Rattus norvegicus [5]): 2
12 | Fc1ccc2c(c1)N=C(N1CCN(Cc3ccccc3)CC1)c1sccc1N2 | 100 |  | > 400 | Activity (Rattus norvegicus [7]): 0
13 | CN1CCN(C2=Nc3cc(F)ccc3Nc3ccsc32)CC1 | 12.5 |  | > 25 | Activity (Rattus norvegicus [16]): 2; Activity (Rattus norvegicus [17]): 3
14 | O=CN1CCN(C2=Nc3ccccc3N(C=O)c3cscc32)CC1 | 200 |  | 400 | Activity (Rattus norvegicus [7]): 0
15 | Clc1cc2c(cc1Cl)Nc1cscc1C(N1CCNCC1)=N2 | 200 | 0 | > 800 | Activity (Rattus norvegicus [7]): 0
16 | Clc1ccc2c(c1)N=C(N1CCNCC1)c1cscc1N2 | 25 | 0 | > 400 | Activity (Rattus norvegicus [7]): 0
17 | CCOC(=O)N1CCN(C2=Nc3cc(F)ccc3Nc3ccsc32)CC1 | >800 |  | > 800 | Activity (Rattus norvegicus [14]): 1

Row | SMILES | EDmin (Mus musculus [1]) [mg/kg] | Activity (Rattus norvegicus [3]) | LD50 [4] [mg/kg] | further results
18 | COc1ccc2c(c1)N=C(N1CCN(C)CC1)c1cscc1N2 | 50 | 1 | 200 | Activity (Rattus norvegicus [14]): 1
19 | CN1CCN(C2=Nc3ccc(C(F)(F)F)cc3Nc3cscc32)CC1 | 100 | 0 | 600 | Activity (Rattus norvegicus [7]): 0
20 | CN1CCN(C2=Nc3ccccc3Nc3ccsc32)CC1 | 25 |  | 100 | Activity (Rattus norvegicus [18]): 3; Activity (Rattus norvegicus [10]): 2
21 | CN1CCN(C2=Nc3cc(Cl)ccc3Nc3ccsc32)CC1 | 6.25 |  | 50 | Activity (Rattus norvegicus [19]): 3; Activity (Rattus norvegicus [20]): 2
22 | CN1CCN(C2=Nc3cc(C(F)(F)F)ccc3Nc3cscc32)CC1 | 50 |  | > 200 | Activity (Rattus norvegicus [21]): 3
23 | OCCN1CCN(C2=Nc3cc(F)ccc3Nc3ccsc32)CC1 | 25 | 0 | > 400 | Activity (Rattus norvegicus [5]): 2
24 | c1ccc(CN2CCN(C3=Nc4ccccc4Nc4ccsc43)CC2)cc1 | 200 |  | > 400 | Activity (Rattus norvegicus [7]): 0
25 | OCCCN1CCN(C2=Nc3ccccc3Nc3cscc32)CC1 | >400 |  | > 400 | Activity (Rattus norvegicus [14]): 1
26 | Cc1cc2c(s1)C(N1CCN(C)CC1)=Nc1cc(F)ccc1N2 | 12.5 |  | 150 | Activity (Rattus norvegicus [22]): 0
27 | c1ccc(CN2CCN(C3=Nc4ccccc4Nc4cscc43)CC2)cc1 | 800 |  | 800 | Activity (Rattus norvegicus [7]): 0
28 | CN1CCN(c2cccc3c2N=C2SC=CC2N=C3)CC1 (stereo not given) | >50 |  | > 50 | 
29 | CN1CCN(C2=Nc3cc(Cl)ccc3Nc3cscc32)CC1 | 3 |  | 75 | Activity (Rattus norvegicus [23]): 3; Activity (Rattus norvegicus [20]): 1
30 | CN(C)CCCN1c2ccccc2Sc2ccc(Cl)cc21 [CHLORPROMAZINE] | 6.25 |  |  | Activity (Rattus norvegicus [24]): 3; Activity (Rattus norvegicus [20]): 1
31 | CN1CCN(C2=Nc3cc(Cl)ccc3Nc3ccccc32)CC1 [CLOZAPINE] | 50 |  |  | Activity (Rattus norvegicus [17]): 3; Activity (Rattus norvegicus [25]): 2
32 | OCCN1CCN(CC/C=C2\c3ccccc3Sc3ccc(C(F)(F)F)cc32)CC1 [E-FLUPENTIXOL] | >400 | 0 | > 400 | Activity (Rattus norvegicus [14]): 1
33 | CSc1ccc2c(c1)N(CCC1CCCCN1C)c1ccccc1S2 (stereo not given) [THIORIDAZINE] | 25 |  |  | Activity (Rattus norvegicus [10]): 1; Activity (Rattus norvegicus [26]): 3
34 | OCCN1CCN(CC/C=C2/c3ccccc3Sc3ccc(C(F)(F)F)cc32)CC1 [Z-FLUPENTIXOL] | 3 |  |  | Activity (Rattus norvegicus [27]): 2; Activity (Rattus norvegicus [28]): 4
